Measurements from ChEMBL document CHEMBL4325914, “Design and Evaluation of Potent EGFR Inhibitors through the Incorporation of Macrocyclic Polyamine Moieties into the 4-Anilinoquinazoline Scaffold” (J Med Chem, 2018).
Activity calls are given as the source filed them. No cut-off for these calls is given here.

How the values were obtained:
A549 [1] = experiment: cells; format: functional, cell-based; conditions: Homo sapiens, A549, 72 h
A549 [2] = experiment: Cytotoxicity against human A549 cells assessed as effect on intracellular ATP levels at 0 to 2 uM after 24 hrs by luciferase-luciferin based assay; format: functional, cell-based
Procedure, shortened: (§1)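 A549 cells were plated at 4000 per well and allowed to settle 12 h. They were then exposed to compound or DMSO for 24 h or 72 h. Medium was removed and reconstituted luciferase-luciferin reagent added. Luminescence was read within 1 min and converted to ATP concentration from a reference plot. Each concentration was run in quadruplicate.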

A549 [3] = experiment: Cytotoxicity against human A549 cells assessed as effect on intracellular ATP levels at 6 uM after 24 hrs by luciferase-luciferin based assay; format: functional, cell-based
Procedure, shortened: as §1

A549 [4] = experiment: Induction of apoptosis in human A549 cells assessed as early apoptotic cells at 8 uM after 72 hrs by FITC-annexin V/propidium iodide-double staining based flow cytometry (reference value: 9.38%); format: functional
A549 [5] = experiment: Induction of apoptosis in human A549 cells assessed as late apoptotic cells at 8 uM after 72 hrs by FITC-annexin V/propidium iodide-double staining based flow cytometry (reference value: 6.59%); format: functional
L929 = experiment: Cytotoxicity against mouse L929 cells assessed as cell growth inhibition after 72 hrs by MTT assay; format: cell-based; conditions: L929, 72 h
in vitro = conditions: mouse, L929 cells
A549 [6] = experiment: Cytotoxicity against human A549 cells assessed as reduction in intracellular ATP levels at 8 uM after 24 hrs by luciferase-luciferin based assay; format: functional, cell-based
Procedure, shortened: as §1

[7] = Toxicity in human A549 cells xenografted BALB/c nude mouse assessed as effect on body weight at 30 mg/kg, ig administered every 2 days for 19 days; format: organism-based; conditions: in vivo, po
Procedure, shortened: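 Female six-week-old BALB/c nude mice received 2.0 × 10^6 A549 cells subcutaneously. Dosing began at mean tumor size 200-400 mm3. 21 mice were randomized to vehicle (water, 30 mL/kg) or drug (30 mg/kg), both intragastric, every 2 days for 19 days. Body weight was recorded. Tumors were caliper-measured twice weekly (V = length × width²/2) and weighed at the end.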

A-431 = experiment: cells; format: functional, cell-based; conditions: Homo sapiens, A-431, 72 h;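 note: antiproliferative activity measured with an MTT assay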
[8] = target: Epidermal growth factor receptor (Homo sapiens, UniProt P00533)
[9] = target: Receptor tyrosine-protein kinase erbB-2 (Homo sapiens, UniProt P04626); experiment: Inhibition of wild type human N-terminal His-tagged HER2 cytoplasmic domain (676 to 1255 residues) expressed in baculovirus expression system after 1 hr in presence of ULight-labeled peptide substrate and ATP by LANCE ultra kinase assay
[10] = target: Epidermal growth factor receptor (Homo sapiens, UniProt P00533, T790M)
A549 [11] = experiment: Cytotoxicity against human A549 cells assessed as depletion of intracellular ATP levels at 2 uM after 72 hrs by luciferase-luciferin based assay; format: functional, cell-based
Procedure, shortened: as §1

A549 [12] = experiment: Induction of apoptosis in human A549 cells assessed as early apoptotic cells at 1 uM after 72 hrs by FITC-annexin V/propidium iodide-double staining based flow cytometry (reference value: 9.38%); format: functional
A549 [13] = experiment: Induction of apoptosis in human A549 cells assessed as early apoptotic cells at 4 uM after 72 hrs by FITC-annexin V/propidium iodide-double staining based flow cytometry (reference value: 9.38%); format: functional
A549 [14] = experiment: Induction of apoptosis in human A549 cells assessed as late apoptotic cells at 1 uM after 72 hrs by FITC-annexin V/propidium iodide-double staining based flow cytometry (reference value: 6.59%); format: functional
A549 [15] = experiment: Induction of apoptosis in human A549 cells assessed as late apoptotic cells at 4 uM after 72 hrs by FITC-annexin V/propidium iodide-double staining based flow cytometry (reference value: 6.59%); format: functional
A549 [16] = experiment: Induction of apoptosis in human A549 cells after 72 hrs by FITC-annexin V/propidium iodide-double staining based flow cytometry; format: functional, cell-based
A549 [17] = experiment: animal or person; format: functional, Homo sapiens; conditions: Mus musculus, A549, po, read-out: TGI
A549 [18] = experiment: Antitumor activity against human A549 cells xenografted in BALB/c nude mouse assessed as tumor necrosis at 30 mg/kg, ig administered every 2 days for 19 days by hematoxylin/eosin-staining based histological analysis; format: functional, organism-based
A549 [19] = experiment: Cytotoxicity against human A549 cells assessed as depletion of intracellular ATP levels at 8 uM after 72 hrs by luciferase-luciferin based assay; format: functional, cell-based
Procedure, shortened: as §1

Epidermal growth factor receptor (Homo sapiens, UniProt P00533), sequence (P00533 whole entry, the tested form may be a part): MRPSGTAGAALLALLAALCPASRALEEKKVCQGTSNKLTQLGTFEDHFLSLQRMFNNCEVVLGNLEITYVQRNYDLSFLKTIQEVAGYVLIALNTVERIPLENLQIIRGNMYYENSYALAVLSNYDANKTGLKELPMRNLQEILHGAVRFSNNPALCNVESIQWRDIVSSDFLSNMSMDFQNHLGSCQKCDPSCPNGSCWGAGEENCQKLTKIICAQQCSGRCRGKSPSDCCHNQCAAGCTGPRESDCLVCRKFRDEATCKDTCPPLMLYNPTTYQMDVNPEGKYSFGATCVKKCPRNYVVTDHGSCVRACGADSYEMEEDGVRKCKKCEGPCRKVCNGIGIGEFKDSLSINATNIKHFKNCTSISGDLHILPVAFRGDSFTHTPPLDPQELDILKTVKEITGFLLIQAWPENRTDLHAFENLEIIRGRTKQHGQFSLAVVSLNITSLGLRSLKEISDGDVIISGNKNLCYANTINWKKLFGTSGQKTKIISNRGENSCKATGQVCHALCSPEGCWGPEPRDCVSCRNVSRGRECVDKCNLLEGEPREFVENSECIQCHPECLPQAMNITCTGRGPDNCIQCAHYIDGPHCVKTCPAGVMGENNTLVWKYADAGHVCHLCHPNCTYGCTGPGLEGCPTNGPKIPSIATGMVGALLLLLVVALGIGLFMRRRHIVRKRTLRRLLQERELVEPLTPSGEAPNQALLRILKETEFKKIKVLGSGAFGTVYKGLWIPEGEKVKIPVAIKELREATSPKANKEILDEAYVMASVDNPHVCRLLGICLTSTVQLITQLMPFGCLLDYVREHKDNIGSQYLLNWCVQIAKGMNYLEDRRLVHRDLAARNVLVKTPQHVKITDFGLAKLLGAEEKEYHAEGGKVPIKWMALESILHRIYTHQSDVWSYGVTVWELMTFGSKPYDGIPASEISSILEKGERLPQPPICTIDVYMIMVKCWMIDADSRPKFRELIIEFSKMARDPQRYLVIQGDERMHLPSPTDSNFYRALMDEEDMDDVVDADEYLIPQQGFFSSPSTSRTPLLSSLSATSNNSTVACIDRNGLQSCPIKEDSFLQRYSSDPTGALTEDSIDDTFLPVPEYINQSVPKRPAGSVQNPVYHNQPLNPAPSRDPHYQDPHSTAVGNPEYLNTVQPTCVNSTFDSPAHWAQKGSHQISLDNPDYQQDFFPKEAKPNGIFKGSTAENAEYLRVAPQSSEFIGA
Receptor tyrosine-protein kinase erbB-2, sequence (P04626 whole entry, the tested form may be a part): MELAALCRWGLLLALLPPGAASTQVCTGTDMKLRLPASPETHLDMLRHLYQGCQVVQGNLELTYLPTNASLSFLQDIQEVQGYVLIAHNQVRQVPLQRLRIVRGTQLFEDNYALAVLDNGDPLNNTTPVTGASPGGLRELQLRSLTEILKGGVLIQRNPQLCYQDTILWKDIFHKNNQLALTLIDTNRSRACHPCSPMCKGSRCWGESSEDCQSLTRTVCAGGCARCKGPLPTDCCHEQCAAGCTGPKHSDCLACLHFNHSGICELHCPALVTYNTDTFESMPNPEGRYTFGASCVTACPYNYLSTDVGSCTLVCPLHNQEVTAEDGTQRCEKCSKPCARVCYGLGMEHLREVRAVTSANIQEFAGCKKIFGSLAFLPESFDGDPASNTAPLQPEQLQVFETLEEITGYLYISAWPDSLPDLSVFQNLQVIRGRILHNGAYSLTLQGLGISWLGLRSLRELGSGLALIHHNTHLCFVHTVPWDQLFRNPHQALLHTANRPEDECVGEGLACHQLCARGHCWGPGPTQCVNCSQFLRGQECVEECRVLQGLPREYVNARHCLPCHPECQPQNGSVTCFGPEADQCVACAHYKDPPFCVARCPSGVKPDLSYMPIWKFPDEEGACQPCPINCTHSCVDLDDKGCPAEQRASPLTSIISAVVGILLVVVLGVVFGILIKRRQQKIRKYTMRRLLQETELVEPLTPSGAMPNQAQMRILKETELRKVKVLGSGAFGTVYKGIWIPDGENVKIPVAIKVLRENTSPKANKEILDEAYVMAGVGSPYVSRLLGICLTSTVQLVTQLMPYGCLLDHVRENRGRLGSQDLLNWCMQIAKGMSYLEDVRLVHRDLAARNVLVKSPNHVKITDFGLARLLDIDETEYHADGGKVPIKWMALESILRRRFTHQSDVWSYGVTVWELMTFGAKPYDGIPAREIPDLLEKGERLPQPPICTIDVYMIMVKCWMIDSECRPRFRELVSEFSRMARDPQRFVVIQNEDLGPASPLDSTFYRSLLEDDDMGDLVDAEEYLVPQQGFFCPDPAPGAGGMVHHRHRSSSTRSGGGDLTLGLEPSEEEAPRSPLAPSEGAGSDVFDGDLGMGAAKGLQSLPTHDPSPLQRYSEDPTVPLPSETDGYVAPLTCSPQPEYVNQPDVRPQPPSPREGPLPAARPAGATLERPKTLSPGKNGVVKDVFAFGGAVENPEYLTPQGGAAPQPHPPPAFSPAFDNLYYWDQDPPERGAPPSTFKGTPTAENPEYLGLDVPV
Epidermal growth factor receptor (Homo sapiens, UniProt P00533, T790M), sequence (P00533 25-1210 T790M limits assumed): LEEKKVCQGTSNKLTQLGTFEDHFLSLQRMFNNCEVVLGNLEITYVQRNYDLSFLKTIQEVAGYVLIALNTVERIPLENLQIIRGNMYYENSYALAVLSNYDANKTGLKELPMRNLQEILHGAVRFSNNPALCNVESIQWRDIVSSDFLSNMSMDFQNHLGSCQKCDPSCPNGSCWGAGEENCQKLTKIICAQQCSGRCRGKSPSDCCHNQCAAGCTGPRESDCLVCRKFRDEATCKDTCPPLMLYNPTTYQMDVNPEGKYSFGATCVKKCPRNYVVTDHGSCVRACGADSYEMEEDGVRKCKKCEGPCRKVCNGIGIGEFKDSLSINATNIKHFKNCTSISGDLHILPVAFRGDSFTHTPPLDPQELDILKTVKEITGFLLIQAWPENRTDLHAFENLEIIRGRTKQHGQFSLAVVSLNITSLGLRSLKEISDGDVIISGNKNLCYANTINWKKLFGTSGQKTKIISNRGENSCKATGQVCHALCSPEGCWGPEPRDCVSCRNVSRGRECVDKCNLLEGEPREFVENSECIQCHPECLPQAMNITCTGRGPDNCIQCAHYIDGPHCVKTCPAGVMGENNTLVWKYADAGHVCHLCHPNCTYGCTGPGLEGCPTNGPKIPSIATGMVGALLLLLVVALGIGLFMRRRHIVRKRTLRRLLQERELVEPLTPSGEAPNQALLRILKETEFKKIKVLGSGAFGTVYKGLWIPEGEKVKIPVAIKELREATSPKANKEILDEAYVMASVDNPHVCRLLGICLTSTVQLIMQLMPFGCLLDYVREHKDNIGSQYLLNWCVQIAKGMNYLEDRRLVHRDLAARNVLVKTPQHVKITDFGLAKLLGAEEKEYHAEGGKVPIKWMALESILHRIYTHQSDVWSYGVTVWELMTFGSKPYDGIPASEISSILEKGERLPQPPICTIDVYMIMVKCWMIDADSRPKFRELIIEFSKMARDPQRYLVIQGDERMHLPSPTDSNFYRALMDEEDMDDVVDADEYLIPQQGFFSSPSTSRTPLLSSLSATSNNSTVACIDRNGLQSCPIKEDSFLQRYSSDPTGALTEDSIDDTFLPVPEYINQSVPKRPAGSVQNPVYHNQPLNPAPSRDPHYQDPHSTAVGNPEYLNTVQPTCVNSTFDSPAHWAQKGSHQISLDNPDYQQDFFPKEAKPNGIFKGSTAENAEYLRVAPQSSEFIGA

| SMILES | IC50 (A549 [1]) | IC50 (A-431) | other results |
| --- | --- | --- | --- |
| CS(=O)(=O)CCNCc1ccc(-c2ccc3ncnc(Nc4ccc(OCc5cccc(F)c5)c(Cl)c4)c3c2)o1 [LAPATINIB] | 3.64 µM |  | Activity (A549 [2]): inactive; Activity (A549 [3]): Active; Activity (A549 [4]): 52.04%; Activity (A549 [5]): 5.73%; IC50 (L929): 2.05 µM; inhibition at 72 h, 1 µM (in vitro): 35% |
| COc1cc2ncnc(Nc3ccc(F)c(Cl)c3)c2cc1OCCCN1CCOCC1 [GEFITINIB] |  |  | Activity (A549 [2]): inactive; Activity (A549 [6]): Active; Activity (A549 [4]): 20.72%; Activity (A549 [5]): 7.05%; Activity [7]: Non-Toxic |
| COc1cc2ncnc(Nc3cccc(F)c3)c2cc1OCCCN1CCNCCNCCNCC1 | > 50 µM | 1.86 µM |  |
| COc1cc2ncnc(Nc3ccc(F)c(Cl)c3)c2cc1OCCCN1CCNCCNCCNCC1 | 20.2 µM | 1.01 µM | IC50 [8]: 0.0066 µM |
| COc1cc2ncnc(Nc3cccc(I)c3)c2cc1OCCCN1CCNCCNCCNCC1 | 14.5 µM | 2.54 µM |  |
| COc1cc2ncnc(Nc3cccc(I)c3)c2cc1OCCCN1CCNCCNCC1 | 26.2 µM | 2.21 µM |  |
| COc1cc2ncnc(Nc3ccc(OCc4cccc(F)c4)c(Cl)c3)c2cc1OCCCN1CCNCCNCCNCC1 | 3.4 µM | 0.958 µM | IC50 [8]: 0.0014 µM; IC50 [9]: 0.0021 µM; IC50 [10]: 0.0165 µM; Activity (A549 [2]): inactive; Activity (A549 [6]): Active; Activity (A549 [11]): Active; Activity (A549 [12]): 6.25%; Activity (A549 [13]): 54.62%; Activity (A549 [4]): 81.53%; Activity (A549 [14]): 11.16%; Activity (A549 [15]): 4.36%; Activity (A549 [5]): 7.94%; Activity (A549 [16]): Dose-dependent effect; IC50 (L929): 2.74 µM; inhibition in vivo at 30 mg/kg (A549 [17]): 44.2%; Activity (A549 [18]): Active; Activity [7]: Non-Toxic; inhibition at 72 h, 1 µM (in vitro): 37.6% |
| COc1cc2ncnc(Nc3ccc(Br)cc3F)c2cc1OCCCN1CCNCCNCCNCC1 | 15.2 µM | 1.84 µM |  |
| COc1cc2ncnc(Nc3cccc(C(F)(F)F)c3)c2cc1OCCCN1CCNCCNCCNCC1 | 15.7 µM | 1.95 µM |  |
| COc1cccc(Nc2ncnc3cc(OC)c(OCCCN4CCNCCNCCNCC4)cc23)c1 | > 50 µM | 3.21 µM |  |
| COc1cc2ncnc(Nc3cccc(C(F)(F)F)c3)c2cc1OCCCN1CCNCCNCC1 | 37.3 µM | 1.56 µM |  |
| COc1cc2ncnc(Nc3cccc(Br)c3)c2cc1OCCCN1CCNCCNCCNCC1 | 14.7 µM | 1.05 µM |  |
| COc1cc2ncnc(Nc3ccc(Cl)c(C(F)(F)F)c3)c2cc1OCCCN1CCNCCNCC1 | 6.23 µM | 2.98 µM |  |
| COc1cccc(Nc2ncnc3cc(OC)c(OCCCN4CCNCCNCC4)cc23)c1 | > 50 µM | 8.53 µM |  |
| CCc1cc(Br)ccc1Nc1ncnc2cc(OC)c(OCCCN3CCNCCNCC3)cc12 | > 50 µM | 18.8 µM |  |
| COc1cc2ncnc(Nc3ccc(Cl)cc3Cl)c2cc1OCCCN1CCNCCNCCNCC1 | 23.8 µM | 4.38 µM |  |

| SMILES | IC50 (A549 [1]) | IC50 (A-431) | other results |
| --- | --- | --- | --- |
| COc1cc2ncnc(Nc3ccc(F)c(Br)c3)c2cc1OCCCN1CCNCCNCCNCC1 | 11.8 µM | 1.58 µM |  |
| COc1cc2ncnc(Nc3ccc(F)c(Cl)c3)c2cc1OCCCN1CCNCCNCC1 | > 50 µM | 1.31 µM | IC50 [8]: 0.0083 µM |
| COc1cc2ncnc(Nc3cccc(Br)c3)c2cc1OCCCN1CCNCCNCC1 | 34.3 µM | 2.32 µM |  |
| COc1cc2ncnc(Nc3ccc(F)c(Br)c3)c2cc1OCCCN1CCNCCNCC1 | 34.3 µM | 1.06 µM |  |
| COc1cc2ncnc(Nc3ccc(Cl)c(C(F)(F)F)c3)c2cc1OCCCN1CCNCCNCCNCC1 | 5.35 µM | 1.71 µM |  |
| C#Cc1cccc(Nc2ncnc3cc(OC)c(OCCCN4CCNCCNCC4)cc23)c1 | > 50 µM | 2.23 µM |  |
| COc1cc2ncnc(Nc3ccc(Br)cc3F)c2cc1OCCCN1CCNCCNCC1 | 16.1 µM | 0.561 µM | IC50 [8]: 0.0282 µM |
| CCc1cc(Br)ccc1Nc1ncnc2cc(OC)c(OCCCN3CCNCCNCCNCC3)cc12 | > 50 µM | 5.65 µM |  |
| C#Cc1cccc(Nc2ncnc3cc(OC)c(OCCCN4CCNCCNCCNCC4)cc23)c1 | 28.6 µM | 1.11 µM |  |
| COc1cc2ncnc(Nc3cccc(F)c3)c2cc1OCCCN1CCNCCNCC1 | > 50 µM | 7.91 µM |  |
| COc1cc2ncnc(Nc3cccc(Cl)c3)c2cc1OCCCN1CCNCCNCC1 | > 50 µM | 1.12 µM |  |
| COc1cc2ncnc(Nc3ccc(C#N)cc3F)c2cc1OCCCN1CCNCCNCCNCC1 | > 50 µM | 6.37 µM |  |
| COc1cc2ncnc(Nc3cccc(Cl)c3)c2cc1OCCCN1CCNCCNCCNCC1 | 27.1 µM | 1.42 µM |  |
| COc1cc2ncnc(Nc3ccc(Cl)cc3Cl)c2cc1OCCCN1CCNCCNCC1 | 44.2 µM | 4.08 µM |  |
| COc1cc2ncnc(Nc3ccc(C#N)cc3F)c2cc1OCCCN1CCNCCNCC1 | > 50 µM | 12.7 µM |  |
| COc1cc2ncnc(Nc3ccc(OCc4cccc(F)c4)c(Cl)c3)c2cc1OCCCN1CCNCCNCC1 | 7.25 µM | 0.442 µM | IC50 [8]: 0.0003 µM; IC50 [9]: 0.0096 µM; IC50 [10]: 0.0406 µM; Activity (A549 [2]): inactive; Activity (A549 [6]): Active; Activity (A549 [19]): Active |
